Data taken from publication PMC4224566 (Molecular Pharmaceutics, 2014).

Format: physicochemical
Conditions: 0.5 M pH 4.0 acetate buffer, 1 mg/mL, 100 °C, analytical HPLC, LC-MS
Procedure, shortened: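 Each peptide (about 0.1 mL) was heated in a sealed plastic tube, cooled, and then analysed by reversed-phase C18 analytical HPLC with UV detection. The HPLC ran at 1 mL/min: 5% acetonitrile/0.1% TFA in water/0.1% TFA for 5 min, then rising by 2%/min to 65%. Samples showing decomposition were run on a separate LC-MS. Samples with little or none were heated 30 min more and re-analysed.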

Substance: Ph-NCS-E[c(RGDfK)]2 [compound 10]
- release of monomer after 10 min heating: obvious release of c(RGDfK)
